Assay outcomes as filed in PubChem.
SKN-1 inh – C. elegans SKN-1 inhibition; inhibition, % at 21.8 µM; C. elegans VP596 Pgst-4::GFP/RFP ratio, acrylamide-induced, 24 h; AID 624304; actives 0.49% (n = 360,000);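 active means interference check ratio from 0.5 to 1.5 plus GFP to RFP signal ratio inhibition reaching or exceeding a fixed threshold, cut at about 30% in these data, passing the limit was not always enough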
MT1-MMP act inh – blocks activation of human MT1-MMP; HT1080 RFP-PRO-GFP cells, GFP/RFP ratio fluorescence, overnight; percent of plate control window, DMSO zero; GFP/RFP ratio change, % at 20 µM; actives 0.061% (n = 360,000);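 active means GFP/RFP ratio change of at least 30% with cell ATP level not reduced by more than half and red fluorescence within 50% of control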
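Assay system: HT1080 RFP-PRO-GFP cells. Benchmarks: DMSO vehicle wells and RFP-L50D-GFP reporter cell wells. Times: overnight cell settling, then overnight compound exposure, 37 °C, 5% CO2. Compound: 20 µM single dose, 1% DMSO. Read-out basis: GFP/RFP fluorescence ratio.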
GC-A act – GC-A (human) enzyme activation. AID 1671463. actives 0.14% (n = 370,000). HEK293 GC-A cells, cGMP TR-FRET, EC30 ANP; 0% at EC30 ANP, 100% saturating ANP. activation, % at 10 µM; in the data active means activation above about 40%
Target sequence (P16066 whole entry, looked up): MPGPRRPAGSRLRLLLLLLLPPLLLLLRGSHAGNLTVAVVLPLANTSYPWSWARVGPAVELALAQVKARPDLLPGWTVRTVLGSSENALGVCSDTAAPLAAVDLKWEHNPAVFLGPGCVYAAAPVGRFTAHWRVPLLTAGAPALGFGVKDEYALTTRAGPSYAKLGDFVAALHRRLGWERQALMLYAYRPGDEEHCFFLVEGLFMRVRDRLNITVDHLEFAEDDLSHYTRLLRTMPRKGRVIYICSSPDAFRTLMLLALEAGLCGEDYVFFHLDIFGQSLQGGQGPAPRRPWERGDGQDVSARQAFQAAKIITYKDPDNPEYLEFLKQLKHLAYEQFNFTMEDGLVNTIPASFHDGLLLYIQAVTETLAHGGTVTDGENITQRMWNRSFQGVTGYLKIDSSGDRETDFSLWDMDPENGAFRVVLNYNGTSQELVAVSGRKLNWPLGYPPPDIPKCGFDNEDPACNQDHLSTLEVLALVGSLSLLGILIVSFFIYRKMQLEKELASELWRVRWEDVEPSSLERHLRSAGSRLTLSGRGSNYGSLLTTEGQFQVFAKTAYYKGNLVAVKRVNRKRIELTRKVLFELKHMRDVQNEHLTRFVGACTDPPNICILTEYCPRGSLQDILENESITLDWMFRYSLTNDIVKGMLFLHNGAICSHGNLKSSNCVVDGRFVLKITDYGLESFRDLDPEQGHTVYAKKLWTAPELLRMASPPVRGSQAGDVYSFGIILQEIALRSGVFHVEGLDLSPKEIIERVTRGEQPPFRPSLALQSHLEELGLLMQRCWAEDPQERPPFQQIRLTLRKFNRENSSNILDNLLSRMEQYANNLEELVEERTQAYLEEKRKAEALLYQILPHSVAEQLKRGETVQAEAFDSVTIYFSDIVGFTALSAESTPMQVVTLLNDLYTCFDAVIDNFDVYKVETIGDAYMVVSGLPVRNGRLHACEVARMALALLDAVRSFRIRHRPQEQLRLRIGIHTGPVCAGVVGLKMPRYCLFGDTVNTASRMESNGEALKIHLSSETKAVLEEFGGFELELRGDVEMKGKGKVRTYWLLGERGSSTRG
Tb MetRS inh – blocks T. brucei methionyl-tRNA synthetase activity. purified T. brucei MetRS, ATP depletion, Kinase-Glo luminescence. inhibition, % at 11.9 µM. actives 0.4% (n = 360,000). AID 624268;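 active means inhibition above a per-plate cutoff of the control wells' mean inhibition plus 3 SD, cut at about 5.5% in these data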;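 further: 0% = DMSO wells median and 100% = median of wells with control inhibitor compound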
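Material: parasite MetRS enzyme / Replication: singlicate, one well per compound / Signal: luminescence of leftover ATP / Schedule: 2 h aminoacylation at 25 °C after 15 min preincubation / Medium: HEPES-MgCl2-KCl buffer plus DTT, spermine, BSA, pyrophosphatase / Doses: 11.9 µM single point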
A1 inh – inhibitors of the anti-apoptotic protein A1, read as caspase activation; MEF A1-2A-BIM cells, Caspase-Glo 3/7 luminescence, 3 h; percent of clofoctol response, vehicle zero; caspase activation, % (test concentration not listed); actives 0.066% (n = 330,000);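 active means over half of replicate activation scores above 10%, or exactly half above 10 with the replicate mean above 10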
NPR2 activator – GC-B (human) receptor activation. activation, % at 10 µM. P20594. actives 0.11% (n = 370,000). HEK293-GC-B cells, CNP EC30, cGMP TR-FRET; 0% at EC30 CNP, 100% saturating CNP;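 active means activation at 10 µM reaching about 35% in either raw or pattern-adjusted values, limit read from the data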
Tb MetRS conf – Trypanosoma brucei MetRS inhibition confirmed | inhibition, % at 11.9 µM | actives 93% (n = 1,400) | shares compounds with Tb MetRS inh | AID 624412 | T. brucei MetRS enzyme, luminescence (ATP depletion); in the data active means inhibition above about 7%
Jurkat cytotox – Jurkat T cell cytotoxicity for MetRS hits | shares compounds with Tb MetRS inh | Jurkat cells viability, ATP luminescence | inhibition, % at 8.3 µM | actives 12% (n = 1,400) | AID 624413; in the data active means inhibition above about 15%;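 further: 0% = vehicle and 100% = reference inhibitor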
Tb MetRS inh FP – orthogonal test for Trypanosoma brucei MetRS inhibitors | shares compounds with Tb MetRS inh | purified T. brucei MetRS, fluorescence polarization | actives 44% (n = 1,400) | inhibition, % at 11.9 µM; in the data active means inhibition above about 17%;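 further: 0% = vehicle wells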
* hit, by the source's call; . = not tested or not shown; ! = not confirmed by another sample. The list is not random: actives were taken first. Their share in the collection is about 1.1%.

SMILES	SKN-1 inh	MT1-MMP act inh	GC-A act	Tb MetRS inh	A1 inh	NPR2 activator	Tb MetRS conf	Jurkat cytotox	Tb MetRS inh FP
Cc1cccn2c(=O)c(C=NCCO)c(NCc3ccco3)nc12	-13	-1	13	-1	1	-5	.	.	.
NC(=NCCCCCCN=C(N)/N=C(\N)Nc1ccc(Cl)cc1)/N=C(\N)Nc1ccc(Cl)cc1	26	-11	1	45*!	4	-11	53*	31*	51*
Clc1cccc(CNc2nc(-c3cccnc3)nc3ccccc23)c1	4	1	20	18*	.	12	40*	12	28*
CCOc1cc(/C=C2\SC(=S)N(NS(=O)(=O)c3ccccc3)C2=O)ccc1O	18	13	-3	9.0*	-1	-8	19*	0	24*
CC(Oc1ccccc1F)C(=O)NNC(=O)c1ccc(-n2cncn2)c([N+](=O)[O-])c1 (stereo not drawn)	11	1	-1	5	.	0	.	.	.
CC[C@H]1OC(=O)[C@H](C)[C@@H](O[C@H]2C[C@@](C)(OC)[C@@H](O)[C@H](C)O2)C(C)[C@@H](O[C@@H]2O[C@H](C)C[C@H](N(C)C)[C@H]2O)[C@](C)(O)C[C@@H](C)CN(C)[C@H](C)[C@@H](O)[C@]1(C)O (stereo partly drawn)	.	.	4	.	.	-6	.	.	.
Cc1cc(C)n(CC(O)COc2ccc(Cl)cc2Cl)n1 (stereo not drawn)	6	2	-16	2	-1	-12	.	.	.
CN1CCN(C(CNC(=O)Nc2ccc(Cl)cc2)c2ccc(F)cc2)CC1 (stereo not drawn)	6	-4	-5	28*	0	-1	52*	9	29*
Cc1cc(OCc2nc(-c3cccs3)no2)cc(C)c1Cl	-1	-2	2	-1	0	-8	.	.	.
C=CCN1[C@H](CO)[C@H](c2ccc(Br)cc2)[C@@H]1C#N	.	.	-2	.	.	-6	.	.	.
COc1cccc(CN(C(=O)Cc2c[nH]c3ccccc23)C(C(=O)NC2CCCCC2)c2cccs2)c1 (stereo not drawn)	-1	-29	-11	-1	1	-10	.	.	.
COc1ccc(OC)c(S(=O)(=O)N2CCC(C(=O)NCc3cccs3)CC2)c1	.	.	5	.	.	-4	.	.	.
COC(=O)[C@@H]1C[C@@]2(c3ccccc3)c3ccccc3N(S(=O)(=O)c3ccccc3)[C@H]2N1C(=O)CNC1CCCCC1	.	.	-24	.	.	-10	.	.	.
COc1ccc(S(=O)(=O)N(C)C[C@H]2Oc3c(NC(=O)Nc4ccccc4)cccc3C(=O)N([C@H](C)CO)C[C@@H]2C)cc1	13	-1	1	0	.	6	.	.	.
Cn1c(Cl)nc2ccccc21	-18	2	8	-2	0	6	.	.	.
CC(C)(C)OC(=O)C1[C@H](O)C=CC[C@H]1S(=O)c1ccccc1 (stereo partly drawn)	.	.	3	.	.	0	.	.	.
COc1ccc(CN(CC#Cc2ccccc2)Cc2ccccc2)c(OC)c1	.	.	0	.	.	0	.	.	.
O=C(NCCc1ccccc1)c1nccc2ccccc12	9	0	2	0	0	9	.	.	.
Cn1c(CCCOc2ccc(Cl)cc2Cl)nnc1SCC(=O)Nc1cccc(F)c1	3	7	-14	6.8*	1	-9	34*	-5	41*
CCOC(=O)N1CCN(C(=O)C[C@H]2C[C@@]3(C(=O)OC)C(=C[C@H](COCc4ccccc4)O[C@@H]3C)N(Cc3ccc(Cl)cc3Cl)C2=O)CC1	.	.	0	.	.	3	.	.	.
COC(CNC(=O)[C@H](Cc1ccccc1)NC(C)(C)C(=O)NC1CCCCC1)OC	.	.	-5	.	.	-9	.	.	.
O=C1COc2ccc(C(=O)CSc3nnc(NCc4ccccc4)s3)cc2N1	-4	3	-9	8.7*	1	-8	13*	2	14
NC(=NCCc1c[nH]c2ccccc12)NC(=O)c1ccc(Cl)cc1	-22	.	-21	29*	1	-12	35*	2	16
O=C(CCCOc1ccc(Cl)cc1Cl)NCCc1nnc2ccccn12	14	3	14	7.8*	2	-3	19*	0	12
Cn1nc(-c2ccccn2)nc2c(=O)n(C)c(=O)nc1-2	-11	-25	9	31*	-1	4	31*	66*	9
SMILES	SKN-1 inh	MT1-MMP act inh	GC-A act	Tb MetRS inh	A1 inh	NPR2 activator	Tb MetRS conf	Jurkat cytotox	Tb MetRS inh FP
Cc1[nH]c2ccccc2c1C(=O)C(=O)N1CC=C(c2ccccc2)CC1	18	-103	5	9.1*	0	-1	13*	10	1
COC(=O)C1=C(N)Oc2cc(C)n(Cc3ccco3)c(=O)c2C1c1cccc(Cl)c1 (stereo not drawn)	14	-2	-22	52*	0	-23	6	4	2
Cc1nc2ccc(NC(=O)c3ccc(F)cc3Cl)cc2c(=O)[nH]1	.	.	1	.	.	-5	.	.	.
Nc1cc(=O)[nH]c(SCC(=O)Nc2cc(Cl)cc(Cl)c2)n1	5	1	5	29*	2	-6	49*	1	28*
CCN(CC)C(=O)CC[C@H]1CC[C@]2(CCCN(Cc3cccnc3)C2)O1	.	.	4	.	.	-1	.	.	.
COC(=O)c1cc(-c2ccc(-c3ccccc3)c(F)c2)c(=O)n2c1CCC2	.	.	3	.	.	-6	.	.	.
O=C(Nc1cc(Cl)ccc1F)c1ccc(-n2cncn2)c([N+](=O)[O-])c1	9	3	0	22*	0	-3	58*	-2	21*
O=C(NCc1nc2ccccc2[nH]1)c1cccc(S(=O)(=O)N2CCCC2)c1	-18	-2	0	7.9*	0	-6	19*	-7	14
Cc1ccc(-c2nnc(NCc3nc4ccccc4[nH]3)c3ccccc23)cc1S(=O)(=O)N(C)C	-1	2	1	13*	1	10	24*	4	16
CCCCCC[n+]1ccccc1/C=C/c1ccc(N(C)C)cc1	67	-21	-13	0	.	-8	.	.	.
CC(=O)c1c[nH]c(C(=O)NCc2cccc(C(F)(F)F)c2)c1	-13	6	5	92*	-1	-2	94*	0	78*
O=C(NNS(=O)(=O)c1ccccc1[N+](=O)[O-])c1cc2ccccc2cc1O	1	-1	8	34*	-2	-1	49*	2	24*
CCn1cnc2cc(NCc3cccc(OC)c3O)ccc21	10	2	.	18*	0	.	36*	4	15
O=C1CC(SCc2nc3ccccc3[nH]2)C(=O)N1c1cccc(Cl)c1 (stereo not drawn)	11	-18	-2	80*	0	1	91*	-1	61*
